# How the values were obtained:
# Format in all cases: functional
# Aspergillus niger = test: Antifungal activity against Aspergillus niger by NCCLS broth microdilution method
# In short: (§1)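 MIC90 was taken as the lowest concentration that inhibited 90% of pathogen growth after incubation, reported in μg/mL. Broth dilution followed the NCCLS reference standards: M27-A for yeasts and the proposed standard for conidium-forming filamentous fungi. Fluconazole was the reference drug.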
# Cryptococcus neoformans = test: Antifungal activity against Cryptococcus neoformans by NCCLS broth microdilution method; in short: as §1
# Candida albicans = test: Antifungal activity against Candida albicans by NCCLS broth microdilution method; in short: as §1
# Klebsiella pneumoniae = test: Antibacterial activity against Klebsiella pneumoniae by NCCLS broth microdilution method
# Bacillus subtilis = test: Antibacterial activity against Bacillus subtilis by NCCLS broth microdilution method
# Staphylococcus aureus = test: Antibacterial activity against Staphylococcus aureus by NCCLS broth microdilution method
# Candida parapsilosis = test: Antifungal activity against Candida parapsilosis by NCCLS broth microdilution method; in short: as §1
# Pseudomonas aeruginosa = test: Antibacterial activity against Pseudomonas aeruginosa by NCCLS broth microdilution method
# [1] = Aspergillus niger, read-out: MIC90
# [2] = Cryptococcus neoformans, read-out: MIC90
# [3] = Candida albicans, read-out: MIC90
# [4] = Klebsiella pneumoniae, read-out: MIC90
# [5] = Bacillus subtilis, read-out: MIC90
# [6] = Staphylococcus aureus, read-out: MIC90
# [7] = Lodderomyces parapsilosis, read-out: MIC90
# [8] = Pseudomonas aeruginosa, read-out: MIC90
Compound,MIC90 (Aspergillus niger; [1]) [µg/mL],MIC90 (Cryptococcus neoformans; [2]) [µg/mL],MIC90 (Candida albicans; [3]) [µg/mL],MIC90 (Klebsiella pneumoniae; [4]) [µg/mL],MIC90 (Bacillus subtilis; [5]) [µg/mL],MIC90 (Staphylococcus aureus; [6]) [µg/mL],MIC90 (Candida parapsilosis; [7]) [µg/mL],MIC90 (Pseudomonas aeruginosa; [8]) [µg/mL],MIC90 (Aspergillus niger) [µg/mL],MIC90 (Cryptococcus neoformans) [µg/mL],MIC90 (Candida albicans) [µg/mL],MIC90 (Klebsiella pneumoniae) [µg/mL],MIC90 (Bacillus subtilis) [µg/mL],MIC90 (Staphylococcus aureus) [µg/mL],MIC90 (Candida parapsilosis) [µg/mL],MIC90 (Pseudomonas aeruginosa) [µg/mL]
CC12CCCC(/C1=N\O)C(c1cccc(Cl)c1)NC2c1cccc(Cl)c1 (centres undefined),> 128,128,64,64,> 128,64,64,> 128,,,,,,,,
CC12CCCC(/C1=N\O)C(c1ccc(Br)cc1)NC2c1ccc(Br)cc1 (centres undefined),128,128,> 128,> 128,> 128,64,> 128,> 128,,,,,,,,
Cc1ccc(C2NC(c3ccc(C)cc3)C3(C)CCCC2/C3=N\O)cc1 (centres undefined),64,128,128,> 128,128,128,> 128,> 128,,,,,,,,
CC1CC2C(=NO)C(C1)C(c1ccccc1F)NC2c1ccccc1F (stereo in doubt; 49b),,,,,,,,,4,16,16,64,32,32,32,128
CON=C1C2CC(C)CC1C(c1ccccc1Cl)NC2c1ccccc1Cl (stereo in doubt; 58a),,,8,,,4,,,32,16,,4,8,,16,4
CC12CCCC(/C1=N\O)C(c1ccc(F)cc1)NC2c1ccc(F)cc1 (centres undefined),64,32,16,32,64,16,32,64,,,,,,,,
COc1cccc(C2NC(c3cccc(OC)c3)C3(C)CCCC2/C3=N\O)c1 (centres undefined),> 128,128,> 128,> 128,128,128,> 128,> 128,,,,,,,,
CC1CC2C(=NO)C(C1)C(c1ccc(F)cc1)NC2c1ccc(F)cc1 (centres undefined),64,32,32,32,64,8,64,64,,,,,,,,
Cc1ccccc1C1NC(c2ccccc2C)C2(C)CCCC1/C2=N\O (centres undefined),64,> 128,128,128,64,128,> 128,> 128,,,,,,,,
CC12CCCC(/C1=N\O)C(c1cccc(F)c1)NC2c1cccc(F)c1 (centres undefined),128,> 128,32,32,128,64,64,128,,,,,,,,
CC12CCCC(/C1=N\O)C(c1ccccc1Cl)NC2c1ccccc1Cl (centres undefined),16,8,64,16,64,8,8,32,,,,,,,,
CO/N=C1\C2CCCC1(C)C(c1cccc(Cl)c1)NC2c1cccc(Cl)c1 (centres undefined),128,64,32,32,128,64,32,64,,,,,,,,
CC12CCCC(/C1=N\O)C(c1ccccc1)NC2c1ccccc1 (centres undefined),> 128,> 128,> 128,> 128,> 128,128,> 128,> 128,,,,,,,,
CC1CC2C(=NO)C(C1)C(c1ccc(Cl)cc1)NC2c1ccc(Cl)cc1 (centres undefined),32,64,64,16,32,32,64,32,,,,,,,,
CC1CC2C(=NO)C(C1)C(c1ccccc1Cl)NC2c1ccccc1Cl (stereo in doubt; 52a),,32,,32,32,16,32,,> 128,,16,,,,,32
CO/N=C1\C2CCCC1(C)C(c1ccc(F)cc1)NC2c1ccc(F)cc1 (centres undefined),32,16,8,16,32,8,8,16,,,,,,,,
CC1CC2C(=NO)C(C1)C(c1cccc(F)c1)NC2c1cccc(F)c1 (stereo in doubt; 50b),,,,,,,,,32,64,64,64,>128,32,32,32

Compound,MIC90 (Aspergillus niger; [1]) [µg/mL],MIC90 (Cryptococcus neoformans; [2]) [µg/mL],MIC90 (Candida albicans; [3]) [µg/mL],MIC90 (Klebsiella pneumoniae; [4]) [µg/mL],MIC90 (Bacillus subtilis; [5]) [µg/mL],MIC90 (Staphylococcus aureus; [6]) [µg/mL],MIC90 (Candida parapsilosis; [7]) [µg/mL],MIC90 (Pseudomonas aeruginosa; [8]) [µg/mL],MIC90 (Aspergillus niger) [µg/mL],MIC90 (Cryptococcus neoformans) [µg/mL],MIC90 (Candida albicans) [µg/mL],MIC90 (Klebsiella pneumoniae) [µg/mL],MIC90 (Bacillus subtilis) [µg/mL],MIC90 (Staphylococcus aureus) [µg/mL],MIC90 (Candida parapsilosis) [µg/mL],MIC90 (Pseudomonas aeruginosa) [µg/mL]
CC12CCCC(/C1=N\O)C(c1ccc(Cl)cc1)NC2c1ccc(Cl)cc1 (centres undefined),64,32,32,16,> 128,64,64,> 128,,,,,,,,
CO/N=C1\C2CCCC1(C)C(c1ccccc1Cl)NC2c1ccccc1Cl (centres undefined),16,4,32,8,32,4,4,8,,,,,,,,
CO/N=C1\C2CCCC1(C)C(c1ccc(C)cc1)NC2c1ccc(C)cc1 (centres undefined),32,64,128,64,32,64,> 128,128,,,,,,,,
CON=C1C2CC(C)CC1C(c1ccccc1F)NC2c1ccccc1F (stereo in doubt; 55a),,,,,4,,,,16,16,8,2,,2,32,8
CC12CCCC(/C1=N\O)C(c1ccccc1Br)NC2c1ccccc1Br (centres undefined),128,> 128,64,128,128,64,64,> 128,,,,,,,,
CO/N=C1\C2CCCC1(C)C(c1ccccc1Br)NC2c1ccccc1Br (centres undefined),32,128,64,64,64,64,32,128,,,,,,,,
CO/N=C1\C2CCCC1(C)C(c1cccc(OC)c1)NC2c1cccc(OC)c1 (centres undefined),> 128,128,> 128,128,64,32,64,> 128,,,,,,,,
CO/N=C1\C2CCCC1(C)C(c1ccccc1OC)NC2c1ccccc1OC (centres undefined),128,128,64,32,32,32,64,64,,,,,,,,
CO/N=C1\C2CCCC1(C)C(c1ccc(Cl)cc1)NC2c1ccc(Cl)cc1 (centres undefined),8,8,16,16,64,32,16,64,,,,,,,,
CO/N=C1\C2CCCC1(C)C(c1ccccc1C)NC2c1ccccc1C (centres undefined),64,128,64,128,32,32,128,128,,,,,,,,
CO/N=C1\C2CCCC1(C)C(c1cccc(F)c1)NC2c1cccc(F)c1 (centres undefined),64,128,16,32,128,16,64,32,,,,,,,,
CON=C1C2CC(C)CC1C(c1ccccc1F)NC2c1ccccc1F (stereo in doubt; 55b),,,,,,,,,2,4,2,16,8,16,2,32
COc1ccc(C2NC(c3ccc(OC)cc3)C3(C)CCCC2/C3=N\O)cc1 (centres undefined),128,> 128,128,64,128,32,> 128,> 128,,,,,,,,
CC1CC2C(=NO)C(C1)C(c1cccc(Cl)c1)NC2c1cccc(Cl)c1 (centres undefined),64,> 128,64,32,32,64,128,64,,,,,,,,
GENTAMICIN,,,,,,,,,,,,2,16,4,,16
CC12CCCC(/C1=N\O)C(c1ccccc1F)NC2c1ccccc1F (centres undefined),64,64,8,16,32,8,8,32,,,,,,,,
OC(Cn1cncn1)(Cn1cncn1)c1ccc(F)cc1F [FLUCONAZOLE],4,2,1,,,,2,,,,,,,,,

# Source: ChEMBL document CHEMBL1154956, “Stereospecific synthesis of oximes and oxime ethers of 3-azabicycles: A SAR study towards antimicrobial agents” (2010)
